Assays:
Type in all cases: functional
SK-MEL-5 = assay: Compound was evaluated for cytotoxicity against human SKMEL-5 melanoma cell line.; details: read-out: ED50 (the source's name)
Summary of the method: (§1)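 MTT colorimetric assay run in the Purdue Cell Culture Laboratory. Poorly water-soluble compounds were serially diluted in DMSO and added as 0.5 μL aliquots per well. Cells were incubated with compound for 6 days before MTT was added. […] The reported ED50 is the mean of two determinations.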

MLM = assay: Cytotoxicity against human MLM melanoma cell line.; details: read-out: ED50 (the source's name); summary of the method: as §1
HT-29 = assay: Cytotoxicity against human HT-29 colon cell line.; details: read-out: ED50 (the source's name); summary of the method: as §1
MCF7 = assay: Cytotoxicity against human MCF-7 breast cancer cell line.; details: read-out: ED50 (the source's name); summary of the method: as §1
A549 = assay: Compound was evaluated for cytotoxicity against human A-549 non-small cell lung cancer cell line.; details: read-out: ED50 (the source's name); summary of the method: as §1
Bos taurus = species on record: Bos taurus; assay: Inhibition of tubulin polymerization
Summary of the method: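 Bovine brain tubulin, purified to electrophoretic homogeneity, was preincubated at 37 °C with a range of compound concentrations and then chilled on ice. GTP was added and polymerization followed at 37 °C by turbidity at 350 nm. Extent was read at 20 min against two controls per experiment, and IC50 was determined graphically. Actives were run in ≥3 independent assays, inactives (IC50 > 40 μM) in ≥2.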

## COc1ccc(C2Cc3cc(OC)c(OC)c(OC)c3C2=O)cc1 (centres undefined)
SK-MEL-5
  EC50: > 25 µM
MLM
  EC50: > 25 µM
HT-29
  EC50: > 25 µM
MCF7
  EC50: > 25 µM
A549
  EC50: > 25 µM
Bos taurus
  IC50: > 40 µM

## CCc1ccc(/C=C\c2cc(OC)c(OC)c(OC)c2)cc1
SK-MEL-5
  EC50: 0.00086 µM
MLM
  EC50: 0.0075 µM
HT-29
  EC50: 0.0027 µM
MCF7
  EC50: 0.072 µM
A549
  EC50: 0.012 µM
Bos taurus
  IC50: 3.4 µM

## COc1ccc(/C=C/c2cc(OC)cc(OC)c2)cc1 [TRISMETHOXYRESVERATROL]
SK-MEL-5
  EC50: 0.88 µM
MLM
  EC50: > 25 µM
HT-29
  EC50: 6.9 µM
MCF7
  EC50: 9.7 µM
A549
  EC50: 7.5 µM
Bos taurus
  IC50: > 40 µM

## COc1ccc2c(c1)CN1CCc3c(cc(OC)c(OC)c3OC)C1C2 (centres undefined)
SK-MEL-5
  EC50: > 25 µM
MLM
  EC50: > 25 µM
HT-29
  EC50: > 25 µM
MCF7
  EC50: > 25 µM
A549
  EC50: > 25 µM
Bos taurus
  IC50: > 40 µM

## COc1ccc(/C=C\c2cc(OC)cc(OC)c2)cc1 [8Z-3,4',5-TRIMETHOXYSTILBENE]
SK-MEL-5
  EC50: 0.42 µM
MLM
  EC50: 0.098 µM
HT-29
  EC50: 0.34 µM
MCF7
  EC50: 0.16 µM
A549
  EC50: 0.13 µM
Bos taurus
  IC50: 3.8 µM

## COc1ccc2ccc3cc(OC)c(OC)c(OC)c3c2c1
SK-MEL-5
  EC50: 12.5 µM
MLM
  EC50: > 25 µM
HT-29
  EC50: 1.1 µM
MCF7
  EC50: > 25 µM
A549
  EC50: > 25 µM
Bos taurus
  IC50: > 40 µM

## COc1ccc(C(=O)c2nccc3c(OC)c(OC)c(OC)cc23)cc1
SK-MEL-5
  EC50: > 25 µM
MLM
  EC50: > 25 µM
HT-29
  EC50: > 25 µM
MCF7
  EC50: > 25 µM
A549
  EC50: > 25 µM
Bos taurus
  IC50: > 40 µM

## CCCOc1ccc(/C=C\c2cc(OC)c(OC)c(OC)c2)cc1
SK-MEL-5
  EC50: 0.014 µM
MLM
  EC50: 0.065 µM
HT-29
  EC50: 0.028 µM
MCF7
  EC50: 0.66 µM
A549
  EC50: 0.039 µM
Bos taurus
  IC50: 6 µM

## COc1ccc(/C=C\c2cc(OC)c(OC(C)=O)c(OC)c2)cc1
SK-MEL-5
  EC50: 0.6 µM
MLM
  EC50: > 25 µM
HT-29
  EC50: 8.7 µM
MCF7
  EC50: > 25 µM
A549
  EC50: 21.5 µM
Bos taurus
  IC50: 24 µM

## CCN(CC)CCOc1ccc(CCc2cc(OC)c(OC)c(OC)c2)cc1
SK-MEL-5
  EC50: 8.5 µM
MLM
  EC50: > 25 µM
HT-29
  EC50: 5.2 µM
MCF7
  EC50: 4.3 µM
A549
  EC50: 6.8 µM
Bos taurus
  IC50: > 40 µM

## CCN(CC)CCOC(=O)/C(=C/c1ccc(OC)cc1)c1cc(OC)c(OC)c(OC)c1
SK-MEL-5
  EC50: 2.7 µM
MLM
  EC50: > 25 µM
HT-29
  EC50: 2.8 µM
MCF7
  EC50: 2.1 µM
A549
  EC50: 1.8 µM
Bos taurus
  IC50: > 40 µM

## CNC(=O)/C(=C/c1ccc(OC)cc1)c1cc(OC)c(OC)c(OC)c1
SK-MEL-5
  EC50: 2.4 µM
MLM
  EC50: 93 µM
HT-29
  EC50: 2.6 µM
MCF7
  EC50: 5 µM
A549
  EC50: 2.4 µM
Bos taurus
  IC50: 35 µM

## COc1ccc(/C=C\c2cc(OC)c(OCc3ccccc3)c(OC)c2)cc1
SK-MEL-5
  EC50: 0.61 µM
MLM
  EC50: > 25 µM
HT-29
  EC50: 0.95 µM
MCF7
  EC50: 1.92 µM
A549
  EC50: 1.04 µM
Bos taurus
  IC50: > 40 µM

## COc1ccc(/C=C(/C(=O)O)c2cc(OC)c(OC)c(OC)c2)cc1
SK-MEL-5
  EC50: 9.1 µM
MLM
  EC50: > 25 µM
HT-29
  EC50: 8.4 µM
MCF7
  EC50: 12.8 µM
A549
  EC50: 13.9 µM
Bos taurus
  IC50: > 40 µM

Source: ChEMBL document CHEMBL1126297, “Synthesis and evaluation of analogues of (Z)-1-(4-methoxyphenyl)-2-(3,4,5-trimethoxyphenyl)ethene as potential cytotoxic and antimitotic agents” (J Med Chem, 1992)
